The target of one assay is T1, Histone deacetylase 8 (Homo sapiens, UniProt Q9BY41).
T1 sequence (Q9BY41 whole entry): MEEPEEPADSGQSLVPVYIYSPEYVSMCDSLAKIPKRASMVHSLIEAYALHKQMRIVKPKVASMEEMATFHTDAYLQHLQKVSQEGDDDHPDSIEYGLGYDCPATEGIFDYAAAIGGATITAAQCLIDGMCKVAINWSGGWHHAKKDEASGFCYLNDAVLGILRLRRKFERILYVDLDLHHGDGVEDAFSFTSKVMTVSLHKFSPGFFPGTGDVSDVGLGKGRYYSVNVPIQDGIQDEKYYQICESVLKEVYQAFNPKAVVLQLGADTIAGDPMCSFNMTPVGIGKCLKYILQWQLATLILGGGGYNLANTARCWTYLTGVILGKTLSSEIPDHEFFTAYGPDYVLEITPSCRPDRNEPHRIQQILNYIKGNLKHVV
In words: Inhibition of human HDAC-8 using RHKK(Ac) as substrate by fluorescence assay.

Assay [1] concerns the target T2, Protein deacetylase HDAC6 (Homo sapiens, UniProt Q9UBN7).
T2 sequence (Q9UBN7 whole entry): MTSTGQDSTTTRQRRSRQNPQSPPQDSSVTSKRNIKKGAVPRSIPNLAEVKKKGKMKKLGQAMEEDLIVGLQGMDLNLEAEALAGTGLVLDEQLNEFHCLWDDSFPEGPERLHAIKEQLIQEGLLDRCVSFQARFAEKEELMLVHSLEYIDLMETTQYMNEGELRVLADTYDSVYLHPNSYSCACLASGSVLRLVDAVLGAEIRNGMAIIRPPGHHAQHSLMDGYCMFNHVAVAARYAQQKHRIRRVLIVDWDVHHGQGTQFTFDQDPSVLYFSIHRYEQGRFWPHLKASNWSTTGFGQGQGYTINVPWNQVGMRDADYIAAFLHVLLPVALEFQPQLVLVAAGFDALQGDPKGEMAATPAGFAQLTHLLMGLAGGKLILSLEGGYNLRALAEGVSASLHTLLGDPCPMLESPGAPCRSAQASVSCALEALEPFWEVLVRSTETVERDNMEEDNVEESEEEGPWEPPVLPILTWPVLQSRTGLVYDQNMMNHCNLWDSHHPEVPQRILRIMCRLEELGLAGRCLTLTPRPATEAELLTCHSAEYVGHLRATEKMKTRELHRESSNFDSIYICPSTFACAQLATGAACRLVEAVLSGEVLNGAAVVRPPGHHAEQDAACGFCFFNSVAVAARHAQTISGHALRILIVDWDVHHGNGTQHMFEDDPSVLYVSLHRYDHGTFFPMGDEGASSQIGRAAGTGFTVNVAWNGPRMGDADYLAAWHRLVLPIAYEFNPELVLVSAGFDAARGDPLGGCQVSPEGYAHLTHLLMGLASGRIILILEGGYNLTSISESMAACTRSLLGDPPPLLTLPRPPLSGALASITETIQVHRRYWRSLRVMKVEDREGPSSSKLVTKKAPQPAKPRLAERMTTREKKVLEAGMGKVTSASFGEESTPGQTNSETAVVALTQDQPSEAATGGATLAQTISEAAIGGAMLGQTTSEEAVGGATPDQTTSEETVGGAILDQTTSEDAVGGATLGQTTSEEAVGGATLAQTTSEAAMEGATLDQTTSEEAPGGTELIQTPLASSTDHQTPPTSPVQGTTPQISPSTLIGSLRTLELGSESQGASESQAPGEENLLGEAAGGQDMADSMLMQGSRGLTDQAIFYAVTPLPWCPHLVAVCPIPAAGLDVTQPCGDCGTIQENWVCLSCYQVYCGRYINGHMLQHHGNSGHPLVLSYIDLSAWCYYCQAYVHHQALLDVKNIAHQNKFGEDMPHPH
In words: Inhibition of human HDAC-6 using RHKK(Ac) as substrate by fluorescence assay.

Another assay addresses Histone deacetylase 2 (Homo sapiens, UniProt Q92769). The experiment in a line: Inhibition of human HDAC-2 using RHKK(Ac) as substrate by fluorescence assay.
In assay [2] the target is Histone deacetylase 3/Nuclear receptor corepressor 2 (HDAC3/NCoR2) (Homo sapiens, UniProt O15379). In words: Inhibition of human HDAC-3/NCOR2 using RHKK(Ac) as substrate by fluorescence assay. In kind it is protein-complex assay.
Histone deacetylase 3/Nuclear receptor corepressor 2 (HDAC3/NCoR2), sequence (O15379 whole entry): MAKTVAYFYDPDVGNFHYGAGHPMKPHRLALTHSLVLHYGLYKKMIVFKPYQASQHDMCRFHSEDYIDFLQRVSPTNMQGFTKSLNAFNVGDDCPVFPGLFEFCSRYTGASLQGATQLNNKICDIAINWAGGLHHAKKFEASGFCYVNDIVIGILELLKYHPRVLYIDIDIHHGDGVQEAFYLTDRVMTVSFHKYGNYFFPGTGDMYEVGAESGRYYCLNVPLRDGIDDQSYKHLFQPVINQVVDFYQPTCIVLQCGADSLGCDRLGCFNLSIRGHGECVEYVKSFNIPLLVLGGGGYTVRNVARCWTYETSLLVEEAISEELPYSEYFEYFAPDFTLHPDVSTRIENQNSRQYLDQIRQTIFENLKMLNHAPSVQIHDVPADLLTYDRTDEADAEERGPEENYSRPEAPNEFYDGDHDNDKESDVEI
Histone deacetylase 3/Nuclear receptor corepressor 2 (HDAC3/NCoR2), sequence (Q9Y618 whole entry, further chain): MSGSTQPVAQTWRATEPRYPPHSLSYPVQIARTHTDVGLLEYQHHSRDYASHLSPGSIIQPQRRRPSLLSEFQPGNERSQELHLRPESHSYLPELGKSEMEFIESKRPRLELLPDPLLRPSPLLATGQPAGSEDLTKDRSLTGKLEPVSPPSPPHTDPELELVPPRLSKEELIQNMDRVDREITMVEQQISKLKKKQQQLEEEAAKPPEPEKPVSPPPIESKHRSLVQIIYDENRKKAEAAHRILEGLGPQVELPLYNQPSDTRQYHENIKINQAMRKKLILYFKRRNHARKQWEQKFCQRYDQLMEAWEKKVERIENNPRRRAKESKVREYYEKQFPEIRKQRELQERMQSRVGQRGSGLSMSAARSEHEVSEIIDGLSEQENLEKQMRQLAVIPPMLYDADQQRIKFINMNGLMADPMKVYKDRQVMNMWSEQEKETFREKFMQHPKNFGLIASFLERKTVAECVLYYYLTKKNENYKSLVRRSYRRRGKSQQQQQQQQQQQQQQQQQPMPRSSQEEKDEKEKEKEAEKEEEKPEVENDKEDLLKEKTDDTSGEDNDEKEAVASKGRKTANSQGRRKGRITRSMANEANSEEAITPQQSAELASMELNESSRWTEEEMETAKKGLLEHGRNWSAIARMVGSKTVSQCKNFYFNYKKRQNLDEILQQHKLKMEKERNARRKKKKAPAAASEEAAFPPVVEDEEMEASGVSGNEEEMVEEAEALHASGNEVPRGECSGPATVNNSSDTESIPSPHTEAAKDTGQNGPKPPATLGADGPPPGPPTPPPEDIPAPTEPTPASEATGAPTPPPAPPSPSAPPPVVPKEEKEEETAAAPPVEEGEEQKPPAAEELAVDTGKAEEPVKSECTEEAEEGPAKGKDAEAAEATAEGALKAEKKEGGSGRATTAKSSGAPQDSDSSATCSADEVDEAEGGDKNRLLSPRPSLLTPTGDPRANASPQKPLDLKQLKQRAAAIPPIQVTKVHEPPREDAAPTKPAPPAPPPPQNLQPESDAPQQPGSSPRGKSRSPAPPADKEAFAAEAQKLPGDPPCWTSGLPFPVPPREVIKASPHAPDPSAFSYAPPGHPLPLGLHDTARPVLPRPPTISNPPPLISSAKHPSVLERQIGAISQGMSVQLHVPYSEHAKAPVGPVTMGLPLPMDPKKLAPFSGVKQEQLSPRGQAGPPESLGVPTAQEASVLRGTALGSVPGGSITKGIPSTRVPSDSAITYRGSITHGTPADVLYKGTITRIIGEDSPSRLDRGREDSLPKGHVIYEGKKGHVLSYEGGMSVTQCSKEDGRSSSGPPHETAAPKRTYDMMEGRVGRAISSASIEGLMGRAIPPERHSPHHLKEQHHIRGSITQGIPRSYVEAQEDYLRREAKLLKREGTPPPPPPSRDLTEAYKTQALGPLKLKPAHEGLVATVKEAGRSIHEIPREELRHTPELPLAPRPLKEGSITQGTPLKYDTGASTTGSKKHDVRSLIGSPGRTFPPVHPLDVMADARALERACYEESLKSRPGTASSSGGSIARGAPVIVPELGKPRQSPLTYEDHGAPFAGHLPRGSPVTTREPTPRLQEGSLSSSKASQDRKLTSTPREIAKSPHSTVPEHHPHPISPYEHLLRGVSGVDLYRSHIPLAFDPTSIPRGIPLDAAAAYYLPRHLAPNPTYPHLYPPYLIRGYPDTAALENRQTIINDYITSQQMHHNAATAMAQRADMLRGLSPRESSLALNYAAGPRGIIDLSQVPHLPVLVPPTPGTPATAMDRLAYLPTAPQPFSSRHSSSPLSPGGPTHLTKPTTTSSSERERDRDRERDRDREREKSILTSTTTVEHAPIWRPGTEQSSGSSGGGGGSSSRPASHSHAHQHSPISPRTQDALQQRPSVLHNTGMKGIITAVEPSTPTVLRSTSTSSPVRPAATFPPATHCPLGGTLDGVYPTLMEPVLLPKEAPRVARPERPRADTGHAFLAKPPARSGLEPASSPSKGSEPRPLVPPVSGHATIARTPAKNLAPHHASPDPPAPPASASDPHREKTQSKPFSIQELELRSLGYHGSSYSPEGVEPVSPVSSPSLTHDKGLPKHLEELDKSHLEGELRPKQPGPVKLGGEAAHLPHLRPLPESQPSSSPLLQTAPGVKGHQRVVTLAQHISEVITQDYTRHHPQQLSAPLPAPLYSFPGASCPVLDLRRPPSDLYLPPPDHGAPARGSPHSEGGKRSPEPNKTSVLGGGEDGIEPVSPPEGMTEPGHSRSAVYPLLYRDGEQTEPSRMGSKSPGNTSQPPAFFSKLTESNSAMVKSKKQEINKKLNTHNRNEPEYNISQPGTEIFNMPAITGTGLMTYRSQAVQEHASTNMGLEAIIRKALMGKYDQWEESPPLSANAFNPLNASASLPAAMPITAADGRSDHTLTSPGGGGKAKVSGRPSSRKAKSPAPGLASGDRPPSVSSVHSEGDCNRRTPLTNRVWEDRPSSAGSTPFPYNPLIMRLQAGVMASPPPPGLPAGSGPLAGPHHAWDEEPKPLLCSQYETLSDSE
For another assay, the target named is Histone deacetylase 5 (Homo sapiens, UniProt Q9UQL6). In words: Inhibition of human HDAC-5 using RHKK(Ac) as substrate by fluorescence assay.
Histone deacetylase 5, sequence (Q9UQL6 whole entry): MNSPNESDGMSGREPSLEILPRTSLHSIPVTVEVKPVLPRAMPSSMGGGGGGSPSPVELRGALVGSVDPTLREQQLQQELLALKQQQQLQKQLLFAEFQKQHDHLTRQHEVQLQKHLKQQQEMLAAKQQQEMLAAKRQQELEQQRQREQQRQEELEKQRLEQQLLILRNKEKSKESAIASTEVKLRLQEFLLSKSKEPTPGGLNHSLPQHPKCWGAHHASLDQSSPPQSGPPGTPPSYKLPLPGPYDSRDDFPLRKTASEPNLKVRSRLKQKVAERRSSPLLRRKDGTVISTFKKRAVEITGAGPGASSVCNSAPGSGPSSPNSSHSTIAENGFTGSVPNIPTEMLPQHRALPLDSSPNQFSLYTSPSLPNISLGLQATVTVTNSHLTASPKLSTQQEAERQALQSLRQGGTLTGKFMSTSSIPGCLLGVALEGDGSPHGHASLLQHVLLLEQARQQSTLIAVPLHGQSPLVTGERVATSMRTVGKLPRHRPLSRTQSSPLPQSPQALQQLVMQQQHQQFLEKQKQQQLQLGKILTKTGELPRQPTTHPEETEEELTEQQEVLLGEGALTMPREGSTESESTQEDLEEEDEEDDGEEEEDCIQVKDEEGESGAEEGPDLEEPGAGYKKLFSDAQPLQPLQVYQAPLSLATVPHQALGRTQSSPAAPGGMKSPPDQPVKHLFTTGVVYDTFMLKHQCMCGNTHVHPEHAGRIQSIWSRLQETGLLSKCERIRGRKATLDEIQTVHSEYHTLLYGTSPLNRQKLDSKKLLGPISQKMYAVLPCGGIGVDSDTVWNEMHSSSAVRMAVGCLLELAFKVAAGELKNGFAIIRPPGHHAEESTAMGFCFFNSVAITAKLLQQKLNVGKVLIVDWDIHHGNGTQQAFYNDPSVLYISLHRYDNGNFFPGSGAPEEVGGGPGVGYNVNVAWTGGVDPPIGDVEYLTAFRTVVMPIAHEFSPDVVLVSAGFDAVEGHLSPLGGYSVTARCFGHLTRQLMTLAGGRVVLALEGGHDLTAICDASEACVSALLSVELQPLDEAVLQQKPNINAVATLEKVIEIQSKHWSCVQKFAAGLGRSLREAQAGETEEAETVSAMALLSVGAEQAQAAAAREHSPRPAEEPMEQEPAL
Another assay has as its target T3, Histone deacetylase 11 (Homo sapiens, UniProt Q96DB2).
T3 sequence (Q96DB2 whole entry): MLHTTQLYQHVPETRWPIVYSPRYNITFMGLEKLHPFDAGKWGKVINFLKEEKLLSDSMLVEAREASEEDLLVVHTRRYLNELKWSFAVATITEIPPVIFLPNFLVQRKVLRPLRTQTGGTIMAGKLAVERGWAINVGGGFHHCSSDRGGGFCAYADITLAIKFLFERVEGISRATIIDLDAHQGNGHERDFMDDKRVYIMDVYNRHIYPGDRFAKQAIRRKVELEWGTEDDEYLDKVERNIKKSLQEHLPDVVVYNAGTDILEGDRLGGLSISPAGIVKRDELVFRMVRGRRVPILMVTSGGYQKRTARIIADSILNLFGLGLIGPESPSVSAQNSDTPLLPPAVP
The experiment in a line: Inhibition of human HDAC-11 using RHKK(Ac) as substrate by fluorescence assay.

Another assay addresses Histone deacetylase 1 (Homo sapiens, UniProt Q13547). In words: Inhibition of human HDAC-1 using RHKK(Ac) as substrate by fluorescence assay.
In the next assay the test system is NCI-H460. In words: Cytotoxicity against human NCI-H460 cells assessed as growth inhibition after 72 hrs by SRB assay. The class given is functional, cell-based. The note with it: NCI-H460, 72 h. The essentials: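 NCI-H460 cells grown in RPMI-1640 with 10% heat-inactivated FBS, seeded at about 10% confluence and allowed 24 h recovery. Exposed to graded drug concentrations or solvent for 72 h. Surviving fraction measured by sulforhodamine B. IC50 is the concentration giving a 50% drop in cell number vs vehicle, from dose-response curve fitting; mean of n=4 with SD.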

The target of assay [3] is Heat shock protein HSP 90-alpha (Homo sapiens, UniProt P07900). The experiment in a line: Displacement of GM-FITC from full-length recombinant human Hsp90-alpha after 4 hrs by fluorescence polarization assay.
Assay [4] deals with T4, Polyamine deacetylase HDAC10 (Homo sapiens, UniProt Q969S8).
T4 sequence (Q969S8 whole entry): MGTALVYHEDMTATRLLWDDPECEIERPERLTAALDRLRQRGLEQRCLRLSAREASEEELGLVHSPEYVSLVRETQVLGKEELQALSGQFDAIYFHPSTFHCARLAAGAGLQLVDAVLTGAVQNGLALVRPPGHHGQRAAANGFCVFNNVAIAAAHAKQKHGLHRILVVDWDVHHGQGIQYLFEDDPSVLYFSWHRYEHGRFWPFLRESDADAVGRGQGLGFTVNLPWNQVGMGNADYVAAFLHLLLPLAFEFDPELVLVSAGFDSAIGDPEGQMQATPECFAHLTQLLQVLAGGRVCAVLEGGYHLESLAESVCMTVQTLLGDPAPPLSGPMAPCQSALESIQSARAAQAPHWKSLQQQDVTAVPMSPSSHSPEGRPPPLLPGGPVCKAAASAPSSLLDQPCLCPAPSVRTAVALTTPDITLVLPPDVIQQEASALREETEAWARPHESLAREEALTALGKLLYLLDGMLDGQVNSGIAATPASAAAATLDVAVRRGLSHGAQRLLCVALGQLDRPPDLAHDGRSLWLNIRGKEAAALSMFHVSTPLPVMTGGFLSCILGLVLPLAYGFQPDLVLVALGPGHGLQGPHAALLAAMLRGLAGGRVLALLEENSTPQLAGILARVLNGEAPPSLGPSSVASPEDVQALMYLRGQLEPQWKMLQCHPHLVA
In words: Inhibition of human HDAC-10 using RHKK(Ac) as substrate by fluorescence assay.

In a further assay the target is Histone deacetylase 4 (Homo sapiens, UniProt P56524). The experiment in a line: Inhibition of human HDAC-4 using RHKK(Ac) as substrate by fluorescence assay.
Histone deacetylase 4, sequence (P56524 whole entry): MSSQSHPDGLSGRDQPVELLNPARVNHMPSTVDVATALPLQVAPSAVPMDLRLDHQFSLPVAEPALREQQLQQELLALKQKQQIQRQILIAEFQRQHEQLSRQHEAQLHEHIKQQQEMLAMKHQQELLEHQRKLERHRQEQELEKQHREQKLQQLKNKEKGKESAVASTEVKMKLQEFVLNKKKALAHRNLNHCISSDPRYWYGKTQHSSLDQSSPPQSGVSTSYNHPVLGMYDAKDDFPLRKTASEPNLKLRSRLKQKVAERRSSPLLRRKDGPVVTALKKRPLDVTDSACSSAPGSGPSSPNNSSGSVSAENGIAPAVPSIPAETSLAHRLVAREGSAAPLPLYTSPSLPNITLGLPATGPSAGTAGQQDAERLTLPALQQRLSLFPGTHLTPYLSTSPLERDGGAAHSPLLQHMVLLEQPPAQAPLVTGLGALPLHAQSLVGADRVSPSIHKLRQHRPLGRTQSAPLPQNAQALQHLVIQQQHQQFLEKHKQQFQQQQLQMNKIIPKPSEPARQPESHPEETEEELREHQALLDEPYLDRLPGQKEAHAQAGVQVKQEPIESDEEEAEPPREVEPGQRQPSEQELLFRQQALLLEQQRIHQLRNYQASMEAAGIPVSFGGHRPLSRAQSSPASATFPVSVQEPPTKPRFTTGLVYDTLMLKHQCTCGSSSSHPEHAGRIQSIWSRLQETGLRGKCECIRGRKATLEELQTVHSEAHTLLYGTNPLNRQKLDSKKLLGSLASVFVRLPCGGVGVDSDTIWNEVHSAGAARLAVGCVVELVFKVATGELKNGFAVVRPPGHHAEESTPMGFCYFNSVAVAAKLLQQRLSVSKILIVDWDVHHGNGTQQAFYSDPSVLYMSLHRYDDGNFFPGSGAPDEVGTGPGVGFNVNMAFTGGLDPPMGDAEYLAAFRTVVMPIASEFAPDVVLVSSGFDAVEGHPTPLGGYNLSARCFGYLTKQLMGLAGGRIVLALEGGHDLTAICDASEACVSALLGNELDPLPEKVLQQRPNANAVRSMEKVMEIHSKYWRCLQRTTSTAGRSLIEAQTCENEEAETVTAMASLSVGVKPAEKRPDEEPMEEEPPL

Consider `CC(C)c1cc(-n2nnc(C(=O)NCCCCCCC(=O)NO)c2-c2ccc(CN3CCOCC3)cc2)c(O)cc1O`, for which the 50% inhibitory concentration (IC50) against Histone deacetylase 8 worked out at 717 nM; in assay [1], 12 nM; on Histone deacetylase 2 it was 5610 nM; in assay [2], 2790 nM; against Histone deacetylase 5 it was 1910 nM; on Histone deacetylase 11, 1770 nM. The concentration for half-maximal inhibition (IC50) is 3100 nM against Histone deacetylase 1; over 1000 nM in the assay with NCI-H460; 31 nM in [3]; 3220 nM in [4]; 71500 nM against Histone deacetylase 4.
